Source: ChEMBL document CHEMBL1149388, “Synthesis and structure-activity relationships of 3-[(2-methyl-1,3-thiazol-4-yl)ethynyl]pyridine analogues as potent, noncompetitive metabotropic glutamate receptor subtype 5 antagonists; search for cocaine medications” (J Med Chem, 2006)
pIC50, pKi: −log10 of the molar value. Calls of active or inactive are those of the source. The rule behind the calls is not given here.

What follows are molecules tested against Metabotropic glutamate receptor 5 (Homo sapiens, UniProt P41594) (assay: Displacement of [3H]MPEP from cloned human mGluR5 transfected in HEK293-T cells).
Type: cell-based
Method in brief: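 HEK293-T cells transiently transfected with cloned mGluR5 cDNA. Binding used 3.0 nM [3H]-MPEP with varying unlabeled ligand in 50 mM Tris-Cl, 0.9% NaCl, pH 7.4, incubated 90 min at 20 °C. Membranes were harvested on PEI-pretreated GF/C filters and counted by scintillation to obtain Ki.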

Sequence of Metabotropic glutamate receptor 5 (Homo sapiens, UniProt P41594) (P41594 whole entry): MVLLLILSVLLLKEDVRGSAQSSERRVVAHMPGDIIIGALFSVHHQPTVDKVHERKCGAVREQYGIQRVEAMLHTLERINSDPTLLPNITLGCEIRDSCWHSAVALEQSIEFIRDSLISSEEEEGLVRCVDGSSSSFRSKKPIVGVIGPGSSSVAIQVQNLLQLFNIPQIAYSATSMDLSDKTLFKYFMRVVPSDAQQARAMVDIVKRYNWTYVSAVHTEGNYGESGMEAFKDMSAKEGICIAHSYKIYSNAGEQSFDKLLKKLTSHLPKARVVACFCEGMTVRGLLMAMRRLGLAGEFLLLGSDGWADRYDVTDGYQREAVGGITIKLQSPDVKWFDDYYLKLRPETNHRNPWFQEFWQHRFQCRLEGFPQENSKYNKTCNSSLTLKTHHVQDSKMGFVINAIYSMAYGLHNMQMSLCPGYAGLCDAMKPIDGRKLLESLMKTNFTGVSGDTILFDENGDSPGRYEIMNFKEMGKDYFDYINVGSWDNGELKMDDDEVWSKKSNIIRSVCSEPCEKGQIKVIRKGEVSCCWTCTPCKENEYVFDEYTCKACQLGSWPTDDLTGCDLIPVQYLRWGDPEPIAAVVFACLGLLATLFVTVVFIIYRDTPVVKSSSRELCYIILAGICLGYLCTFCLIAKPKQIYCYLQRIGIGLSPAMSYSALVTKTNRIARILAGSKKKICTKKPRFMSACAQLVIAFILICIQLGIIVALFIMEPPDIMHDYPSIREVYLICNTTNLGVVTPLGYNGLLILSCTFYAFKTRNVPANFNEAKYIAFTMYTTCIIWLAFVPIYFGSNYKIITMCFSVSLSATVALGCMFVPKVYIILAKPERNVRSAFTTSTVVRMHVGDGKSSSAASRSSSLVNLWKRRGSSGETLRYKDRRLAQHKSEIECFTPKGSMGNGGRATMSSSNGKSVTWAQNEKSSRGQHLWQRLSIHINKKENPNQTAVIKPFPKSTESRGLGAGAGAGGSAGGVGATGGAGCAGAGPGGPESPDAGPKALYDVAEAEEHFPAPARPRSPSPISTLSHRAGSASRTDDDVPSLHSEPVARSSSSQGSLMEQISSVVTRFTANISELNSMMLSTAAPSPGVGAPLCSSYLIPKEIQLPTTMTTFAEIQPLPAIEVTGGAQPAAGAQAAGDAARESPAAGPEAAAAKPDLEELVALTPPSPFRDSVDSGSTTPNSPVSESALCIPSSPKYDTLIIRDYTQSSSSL

Row | SMILES | pKi
1 | Cc1nc(C#Cc2cccc(C#N)c2)cs1 | 9.43
2 | C=Cc1cncc(C#Cc2csc(C)n2)c1 | 9.00

Each molecule was assayed against Metabotropic glutamate receptor 5 (Rattus norvegicus, UniProt P31424) (assay: Displacement of [3H]MPEP from mGluR5 in rat brain membranes).
Type: cell membranes

Sequence of Metabotropic glutamate receptor 5 (Rattus norvegicus, UniProt P31424) (P31424 whole entry): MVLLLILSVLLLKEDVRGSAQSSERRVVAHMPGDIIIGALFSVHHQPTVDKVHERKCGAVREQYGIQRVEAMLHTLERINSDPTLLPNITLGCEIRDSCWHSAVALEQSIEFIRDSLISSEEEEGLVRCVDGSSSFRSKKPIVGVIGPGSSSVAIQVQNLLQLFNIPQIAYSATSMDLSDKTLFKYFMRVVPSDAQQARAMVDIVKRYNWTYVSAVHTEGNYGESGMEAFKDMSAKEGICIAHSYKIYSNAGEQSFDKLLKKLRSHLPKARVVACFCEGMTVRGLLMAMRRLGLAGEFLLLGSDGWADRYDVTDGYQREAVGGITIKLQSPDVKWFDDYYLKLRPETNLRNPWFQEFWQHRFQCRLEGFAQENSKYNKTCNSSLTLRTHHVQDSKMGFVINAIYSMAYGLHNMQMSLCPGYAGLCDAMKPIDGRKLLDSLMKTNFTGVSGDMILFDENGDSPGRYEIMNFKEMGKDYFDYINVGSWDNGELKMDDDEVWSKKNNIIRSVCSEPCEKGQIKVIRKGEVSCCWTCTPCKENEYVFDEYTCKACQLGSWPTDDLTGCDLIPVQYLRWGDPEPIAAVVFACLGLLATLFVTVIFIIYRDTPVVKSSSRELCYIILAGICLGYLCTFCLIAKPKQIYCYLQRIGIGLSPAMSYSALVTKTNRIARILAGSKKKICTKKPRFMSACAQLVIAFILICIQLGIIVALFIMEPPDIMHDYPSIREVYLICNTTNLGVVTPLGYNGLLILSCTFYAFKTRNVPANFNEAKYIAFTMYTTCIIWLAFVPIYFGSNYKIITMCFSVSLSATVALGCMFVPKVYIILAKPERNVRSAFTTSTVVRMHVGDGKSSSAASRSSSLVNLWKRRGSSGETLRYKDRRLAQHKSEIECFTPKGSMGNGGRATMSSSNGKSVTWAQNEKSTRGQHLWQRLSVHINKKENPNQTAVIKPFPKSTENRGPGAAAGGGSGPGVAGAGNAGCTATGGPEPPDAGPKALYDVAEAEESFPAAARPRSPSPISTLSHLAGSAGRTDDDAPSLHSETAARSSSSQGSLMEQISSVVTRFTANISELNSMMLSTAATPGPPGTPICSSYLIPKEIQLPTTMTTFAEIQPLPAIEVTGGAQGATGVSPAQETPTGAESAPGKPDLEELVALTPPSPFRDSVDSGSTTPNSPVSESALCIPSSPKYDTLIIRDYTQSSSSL

Row | SMILES | pKi
3 | Cc1nc(C#Cc2cccc(C#N)c2)cs1 | 9.60
4 | C=Cc1cncc(C#Cc2csc(C)n2)c1 | 9.15

Organism: Rattus norvegicus
Assay: Ability to prevent reinstatement of cocaine-seeking behavior by environmental stimuli associated with cocaine availability in Wistar rat
Type: functional, organism-based
Method in brief: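 Adult male Wistar rats with jugular catheters trained to self-administer cocaine (0.25 mg/kg/infusion) under FR4 in daily 2 h sessions. Extinction continued until active-lever responding fell below 20% of baseline for 3 consecutive days. Cue-induced reinstatement was then tested 30 min after i.p. pretreatment with 5 or 10 mg/kg or vehicle (5% emulphor in saline). Active-lever responses were analysed by one-way ANOVA with Tukey tests.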

Row | SMILES | Activity
5 | Cc1nc(C#Cc2cccnc2)cs1 | Active

What follows are molecules tested against Metabotropic glutamate receptor 5 (Rattus norvegicus) (UniProt P31424) (assay: Activity in agonist-induced phosphoinositide hydrolysis in CHO cells expressing mGluR5a).
Sequence of Metabotropic glutamate receptor 5 (Rattus norvegicus) (P31424 whole entry, looked up): as the sequence (P31424 whole entry) above

Row | SMILES | pIC50
6 | Cc1nc(C#Cc2ccc(-c3ccc(F)cc3)nc2)cs1 | 7.99
7 | COc1ccccc1C#Cc1csc(C)n1 | 7.44
8 | Cc1nc(/C=C/c2cccnc2)cs1 | 5.51
9 | Fc1cccc(C#Cc2csc(-c3cc(F)cc(F)c3)n2)c1 | < 5.00
10 | C#Cc1cncc(C#Cc2csc(C)n2)c1 | 7.72
11 | Cc1nc(C#Cc2cccc(O)c2)cs1 | 6.18
12 | Cc1nc(C#Cc2cccc(F)c2)cs1 | 7.64
13 | Cc1nc(C#Cc2ccc(F)cc2)cs1 | 5.53
14 | COC(=O)Nc1nc(C#Cc2cccnc2)cs1 | < 5.00
15 | Cc1nc(C#Cc2cccnc2)c(-c2ccccc2)s1 | < 5.00
16 | Cc1nc(C#Cc2cccc(C(N)=O)c2)cs1 | 6.00
17 | COc1ccc(-c2cncc(C#Cc3csc(C)n3)c2)cc1 | 6.65
18 | Cc1nc(C#Cc2ccc(Cl)nc2)cs1 | < 5.00
19 | Cc1nc(C#Cc2cnccn2)cs1 | 5.74
20 | Cc1nc(C#Cc2cccc(OC(F)(F)F)c2)cs1 | 6.58
21 | COc1cccc(C#Cc2csc(C)n2)c1 | 7.31
22 | Cc1nc(C(=O)Nc2cccc(F)c2)cs1 | < 5.00
23 | Cc1nc(C#Cc2cccnc2)c(C)s1 | 6.16
24 | COc1ncccc1C#Cc1csc(C)n1 | 6.64

Row | SMILES | pIC50
25 | C(#Cc1csc(NCc2ccccc2)n1)c1cccnc1 | < 5.00
26 | O=C(Nc1nc(C#Cc2cccnc2)cs1)Nc1ccc(F)cc1F | < 5.00
27 | Nc1nc(C#Cc2cccnc2)cs1 | 6.10
28 | Cc1nc(C#Cc2ccc(OS(C)(=O)=O)nc2)cs1 | 5.63
29 | Cc1nc(C#Cc2ccccc2F)cs1 | 6.85
30 | Cc1nc(C#Cc2cc(F)cc(F)c2)cs1 | 7.60
31 | Cc1nc(C(=O)Nc2cccnc2)cs1 | < 5.00
32 | Cc1nc(C#Cc2ccsc2)cs1 | 6.47
33 | Cc1nc(C#Cc2ccc(F)nc2)cs1 | 6.08
34 | COc1ccc(C#Cc2csc(C)n2)cn1 | 6.37
35 | Cc1nc(C#Cc2cccnc2OS(C)(=O)=O)cs1 | < 5.00
36 | CC(=O)Nc1nc(C#Cc2cccnc2)cs1 | 5.72
37 | Cc1nc(C#Cc2cccc(C#N)c2)cs1 | 9.03
38 | C#Cc1ccc(C#Cc2csc(C)n2)cn1 | 5.53
39 | Fc1cccc(C#Cc2csc(Br)n2)c1 | 6.28
40 | OCC#Cc1nc(C#Cc2cccc(F)c2)cs1 | < 5.00
41 | Cc1nc(C#Cc2cccc(Cl)c2)cs1 | 6.89
42 | Cc1nc(C#Cc2cncc(Br)c2)cs1 | 7.22
43 | Cc1nc(C#Cc2ccc3nccnc3c2)cs1 | < 5.00

Row | SMILES | pIC50
44 | Cc1nc(C#Cc2ccc(F)cn2)cs1 | 5.96
45 | Cc1nc(C#Cc2ccc3[nH]ccc3c2)cs1 | < 5.00
46 | C=Cc1ccc(C#Cc2csc(C)n2)cn1 | < 5.00
47 | Cc1nc(C#Cc2cccs2)cs1 | 6.32
48 | Cc1nc(C#Cc2cncnc2)cs1 | 6.02
49 | Cc1nc(C#Cc2cncc(-c3ccc(F)cc3)c2)cs1 | 6.79
50 | Cc1nc(C#Cc2cccc(F)c2)co1 | < 5.00
51 | Cc1nc(C#Cc2cncc(C#CCO)c2)cs1 | 7.16
52 | Cc1nc(C#Cc2cccnc2)co1 | < 5.00
53 | Nc1nc(C#Cc2cccc(F)c2)cs1 | 7.10
54 | CCc1sc(C)nc1C#Cc1cccnc1 | 5.91
55 | C#Cc1nc(C#Cc2cccc(F)c2)cs1 | 5.53
56 | C=Cc1cncc(C#Cc2csc(C)n2)c1 | 8.70
57 | Cc1nc(C#Cc2cnc3ccccc3c2)cs1 | < 5.00
58 | C#Cc1ncccc1C#Cc1csc(C)n1 | 6.72
59 | CC(=O)Nc1cccc(C#Cc2csc(C)n2)c1 | 5.69
60 | Cc1nc(C#Cc2cccc(C(F)(F)F)c2)cs1 | 6.38
61 | Cc1nc(C#Cc2cccnc2Cl)cs1 | 7.34
